Experimental data as given in ChEMBL document CHEMBL4699460, “Integrating DNA-encoded chemical libraries with virtual combinatorial library screening: Optimizing a PARP10 inhibitor” (Bioorg Med Chem Lett, 2020).

Tests used:
[1] = biological target: T1, Protein mono-ADP-ribosyltransferase PARP10 (Homo sapiens) (UniProt Q53GL7); experiment: (§1) Inhibition of N-terminal FLAG-tagged and C-terminal strep-tagged human PARP10 (805 to 1025 residues) expressed in baculovirus infected Sf9 cells assessed as reduction in NAD+-dependent ADP ribosylation using histone as substrate at 1 uM incubated for 1 hr in presence of biotinylated NAD+ and activated DNA by chemiluminescence based microplate reader assay
T1 sequence (whole entry): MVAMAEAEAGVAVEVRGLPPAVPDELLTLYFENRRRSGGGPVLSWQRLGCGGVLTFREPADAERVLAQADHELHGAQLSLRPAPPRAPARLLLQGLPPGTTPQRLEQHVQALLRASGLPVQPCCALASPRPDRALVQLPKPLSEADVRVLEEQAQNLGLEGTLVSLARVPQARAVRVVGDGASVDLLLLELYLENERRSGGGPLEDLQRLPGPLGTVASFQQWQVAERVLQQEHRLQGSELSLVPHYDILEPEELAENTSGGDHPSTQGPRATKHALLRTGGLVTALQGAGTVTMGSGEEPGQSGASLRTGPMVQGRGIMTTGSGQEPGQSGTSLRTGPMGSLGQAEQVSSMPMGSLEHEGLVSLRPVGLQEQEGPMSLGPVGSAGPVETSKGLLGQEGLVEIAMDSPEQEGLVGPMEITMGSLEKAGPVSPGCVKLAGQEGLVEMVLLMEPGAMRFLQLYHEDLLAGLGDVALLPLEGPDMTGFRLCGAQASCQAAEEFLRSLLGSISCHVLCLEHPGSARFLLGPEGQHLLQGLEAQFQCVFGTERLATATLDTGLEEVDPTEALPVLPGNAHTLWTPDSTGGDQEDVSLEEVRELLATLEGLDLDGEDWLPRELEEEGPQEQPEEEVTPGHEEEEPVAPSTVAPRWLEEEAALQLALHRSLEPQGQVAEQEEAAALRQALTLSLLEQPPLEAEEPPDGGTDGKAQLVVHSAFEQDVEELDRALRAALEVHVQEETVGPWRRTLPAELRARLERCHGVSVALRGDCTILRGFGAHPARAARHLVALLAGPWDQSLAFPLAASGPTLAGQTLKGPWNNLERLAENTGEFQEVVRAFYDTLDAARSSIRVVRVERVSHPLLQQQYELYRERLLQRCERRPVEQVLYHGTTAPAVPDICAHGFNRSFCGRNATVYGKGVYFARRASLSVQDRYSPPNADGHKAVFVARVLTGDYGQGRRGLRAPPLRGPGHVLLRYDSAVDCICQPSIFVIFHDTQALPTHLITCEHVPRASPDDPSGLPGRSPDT

[2] = biological target: Protein mono-ADP-ribosyltransferase PARP14 (Homo sapiens) (UniProt Q460N5); experiment: as §1, with “His-GST tagged” for “FLAG-tagged and C-terminal strep-tagged”, “PARP14 (1470” for “PARP10 (805”, “1801” for “1025”, “assay relative to control” for “assay”
Protein mono-ADP-ribosyltransferase PARP14 (Homo sapiens), sequence (Q460N5 whole entry, the tested form may be a part): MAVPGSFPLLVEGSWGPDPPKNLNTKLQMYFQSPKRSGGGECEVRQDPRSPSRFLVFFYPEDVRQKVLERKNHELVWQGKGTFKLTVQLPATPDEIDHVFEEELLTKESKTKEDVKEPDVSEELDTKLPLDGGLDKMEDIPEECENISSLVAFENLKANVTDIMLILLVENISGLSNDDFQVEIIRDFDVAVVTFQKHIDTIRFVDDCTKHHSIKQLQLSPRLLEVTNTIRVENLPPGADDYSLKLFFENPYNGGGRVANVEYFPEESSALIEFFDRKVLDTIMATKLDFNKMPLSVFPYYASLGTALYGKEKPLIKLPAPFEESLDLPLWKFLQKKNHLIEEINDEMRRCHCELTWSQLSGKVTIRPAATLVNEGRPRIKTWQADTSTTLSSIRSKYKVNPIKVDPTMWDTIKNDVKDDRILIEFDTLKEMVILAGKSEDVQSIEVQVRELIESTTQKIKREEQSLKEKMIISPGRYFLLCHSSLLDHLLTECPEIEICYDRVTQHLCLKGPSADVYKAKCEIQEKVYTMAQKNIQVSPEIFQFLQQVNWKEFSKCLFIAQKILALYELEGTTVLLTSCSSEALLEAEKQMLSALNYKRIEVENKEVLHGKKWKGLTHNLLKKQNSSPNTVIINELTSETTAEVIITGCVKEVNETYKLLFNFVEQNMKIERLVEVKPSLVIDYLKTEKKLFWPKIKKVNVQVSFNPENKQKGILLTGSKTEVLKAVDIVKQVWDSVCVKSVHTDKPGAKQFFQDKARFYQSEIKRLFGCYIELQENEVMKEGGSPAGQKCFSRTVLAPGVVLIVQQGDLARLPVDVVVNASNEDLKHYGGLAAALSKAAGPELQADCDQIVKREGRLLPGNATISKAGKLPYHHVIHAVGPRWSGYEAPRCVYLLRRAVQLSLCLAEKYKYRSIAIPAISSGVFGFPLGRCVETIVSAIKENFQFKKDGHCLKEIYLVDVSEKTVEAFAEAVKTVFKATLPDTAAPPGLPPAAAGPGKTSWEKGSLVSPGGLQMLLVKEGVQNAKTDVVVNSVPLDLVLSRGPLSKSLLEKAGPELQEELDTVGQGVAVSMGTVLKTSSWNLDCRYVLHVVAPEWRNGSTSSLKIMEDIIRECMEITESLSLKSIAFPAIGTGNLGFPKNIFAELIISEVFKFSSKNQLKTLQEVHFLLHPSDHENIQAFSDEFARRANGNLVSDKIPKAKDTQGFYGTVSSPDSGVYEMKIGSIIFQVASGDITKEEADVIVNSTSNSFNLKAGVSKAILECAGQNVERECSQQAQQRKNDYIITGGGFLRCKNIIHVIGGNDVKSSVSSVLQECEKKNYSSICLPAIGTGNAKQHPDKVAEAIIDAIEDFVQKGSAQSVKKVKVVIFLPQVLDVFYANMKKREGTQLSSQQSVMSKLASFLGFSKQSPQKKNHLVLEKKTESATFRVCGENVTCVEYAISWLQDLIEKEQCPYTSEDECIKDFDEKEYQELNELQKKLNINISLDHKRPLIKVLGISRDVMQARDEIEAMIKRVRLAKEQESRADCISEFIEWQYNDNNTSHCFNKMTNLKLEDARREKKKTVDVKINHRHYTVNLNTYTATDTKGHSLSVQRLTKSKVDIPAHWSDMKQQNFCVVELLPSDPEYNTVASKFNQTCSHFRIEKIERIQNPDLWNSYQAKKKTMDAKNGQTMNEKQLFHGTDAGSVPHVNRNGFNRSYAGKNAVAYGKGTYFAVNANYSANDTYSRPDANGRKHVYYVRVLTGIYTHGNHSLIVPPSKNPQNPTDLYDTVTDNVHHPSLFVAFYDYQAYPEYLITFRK

[3] = biological target: T2, Protein mono-ADP-ribosyltransferase PARP10 (Homo sapiens, UniProt Q53GL7); experiment: as §1, with “substrate” for “substrate at 1 uM”
T2 sequence (Q53GL7 whole entry): T1 sequence (whole entry)
In short: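 The IC50 was derived from a concentration-dependent inhibition curve for PARP10 in the histone ADP-ribosylation assay.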

[4] = biological target: Protein mono-ADP-ribosyltransferase PARP6 (Homo sapiens) (UniProt Q2NL67); experiment: (§2) Inhibition of N-terminal GST tagged full length human PARP6 expressed in baculovirus infected Sf9 cells assessed as reduction in NAD+-dependent ADP ribosylation using histone as substrate at 10 uM incubated for 1 hr in presence of biotinylated NAD+ and activated DNA by chemiluminescence based microplate reader assay relative to control
Protein mono-ADP-ribosyltransferase PARP6 (Homo sapiens), sequence (Q2NL67 whole entry): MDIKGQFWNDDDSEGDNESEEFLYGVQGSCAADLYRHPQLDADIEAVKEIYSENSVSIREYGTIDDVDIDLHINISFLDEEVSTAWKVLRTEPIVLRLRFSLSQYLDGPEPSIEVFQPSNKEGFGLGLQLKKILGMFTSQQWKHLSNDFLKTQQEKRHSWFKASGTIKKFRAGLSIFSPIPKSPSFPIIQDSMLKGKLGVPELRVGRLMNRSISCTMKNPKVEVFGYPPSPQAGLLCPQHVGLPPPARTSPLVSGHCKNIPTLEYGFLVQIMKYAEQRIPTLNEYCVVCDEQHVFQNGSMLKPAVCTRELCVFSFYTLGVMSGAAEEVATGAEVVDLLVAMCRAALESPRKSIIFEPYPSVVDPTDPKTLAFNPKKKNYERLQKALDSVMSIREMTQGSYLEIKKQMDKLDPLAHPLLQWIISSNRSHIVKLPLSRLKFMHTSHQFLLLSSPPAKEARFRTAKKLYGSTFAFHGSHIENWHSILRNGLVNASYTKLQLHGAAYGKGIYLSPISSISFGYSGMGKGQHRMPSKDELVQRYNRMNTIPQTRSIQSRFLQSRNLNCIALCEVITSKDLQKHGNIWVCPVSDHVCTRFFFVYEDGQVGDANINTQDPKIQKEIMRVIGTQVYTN

[5] = biological target: T1, Protein mono-ADP-ribosyltransferase PARP10 (Homo sapiens); experiment: as §1, with “at 10” for “at 1”, “assay relative to control” for “assay”
[6] = biological target: Protein mono-ADP-ribosyltransferase PARP14 (Homo sapiens) (UniProt Q460N5); experiment: as §2, with “His-GST” for “GST”, “tagged” for “tagged full length”, “PARP14 (1470 to 1801 residues)” for “PARP6”

SMILES | inhibition [1] | inhibition [2] | IC50 [3] | inhibition [4] | inhibition [5] | inhibition [6]
CC1(CNC(=O)COc2cccc3c2CCCC3=O)CCN(C(=O)CCc2nc3ccccc3[nH]c2=O)CC1 | 25% | 21% | 3.9 µM | 0% | 90% | 
CNC(=O)[C@H](CNC(=O)CCc1nc2ccccc2[nH]c1=O)NC(=O)c1ccc2c(c1)CCCC2=O |  |  | 6 µM | < 25% |  | < 25%
